Source: ChEMBL document CHEMBL2331279, “Rational design and synthesis of 4-substituted 2-pyridin-2-ylamides with inhibitory effects on SH2 domain-containing inositol 5'-phosphatase 2 (SHIP2)” (Eur J Med Chem, 2013)
Activity calls are given as the source filed them. No cut-off for these calls is given here.

Target: T1, Phosphatidylinositol 3,4,5-trisphosphate 5-phosphatase 2 (Mus musculus) (UniProt Q6P549)
T1 sequence (whole entry): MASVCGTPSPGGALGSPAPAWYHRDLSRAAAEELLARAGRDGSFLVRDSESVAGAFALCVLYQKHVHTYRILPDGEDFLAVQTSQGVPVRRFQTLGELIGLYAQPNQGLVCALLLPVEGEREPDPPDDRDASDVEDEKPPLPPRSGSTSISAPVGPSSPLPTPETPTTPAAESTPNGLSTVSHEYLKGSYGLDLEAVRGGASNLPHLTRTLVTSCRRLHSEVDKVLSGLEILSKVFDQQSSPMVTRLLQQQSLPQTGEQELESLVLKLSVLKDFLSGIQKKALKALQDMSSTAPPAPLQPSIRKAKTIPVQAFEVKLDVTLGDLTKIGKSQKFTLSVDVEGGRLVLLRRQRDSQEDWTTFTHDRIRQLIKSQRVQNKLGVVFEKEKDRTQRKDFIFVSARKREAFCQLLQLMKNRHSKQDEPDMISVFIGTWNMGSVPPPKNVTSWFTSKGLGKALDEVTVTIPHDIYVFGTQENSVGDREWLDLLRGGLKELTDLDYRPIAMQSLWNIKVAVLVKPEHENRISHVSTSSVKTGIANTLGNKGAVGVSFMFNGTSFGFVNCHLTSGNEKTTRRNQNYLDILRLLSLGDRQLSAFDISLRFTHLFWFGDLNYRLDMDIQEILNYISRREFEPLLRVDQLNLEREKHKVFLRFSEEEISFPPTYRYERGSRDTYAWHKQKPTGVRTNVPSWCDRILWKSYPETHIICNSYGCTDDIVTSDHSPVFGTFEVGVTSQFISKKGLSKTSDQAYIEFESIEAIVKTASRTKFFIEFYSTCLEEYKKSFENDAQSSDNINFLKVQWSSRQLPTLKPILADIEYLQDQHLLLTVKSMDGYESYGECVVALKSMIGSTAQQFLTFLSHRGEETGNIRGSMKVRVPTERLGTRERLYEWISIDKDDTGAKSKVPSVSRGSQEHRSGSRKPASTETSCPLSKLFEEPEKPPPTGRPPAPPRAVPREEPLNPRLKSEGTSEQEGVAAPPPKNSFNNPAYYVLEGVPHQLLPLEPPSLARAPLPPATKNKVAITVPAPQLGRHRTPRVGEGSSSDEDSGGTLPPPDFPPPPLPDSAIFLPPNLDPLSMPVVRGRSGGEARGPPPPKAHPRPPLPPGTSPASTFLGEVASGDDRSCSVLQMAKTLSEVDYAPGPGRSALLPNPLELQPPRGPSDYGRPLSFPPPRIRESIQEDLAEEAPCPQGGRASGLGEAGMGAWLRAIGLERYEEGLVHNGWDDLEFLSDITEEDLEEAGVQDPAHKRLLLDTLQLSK
Test: Inhibition of SHIP2 in mouse 3T3L1 cells assessed as reduction of TNF-alpha induced decrease in insulin-stimulated Akt phosphorylation at Thr308 at 10 uM treated for 15 mins after TNF alpha challenge for 16 hrs and prior to insulin stimulation measured after 2 hrs by Western blot analysis
Type: cell-based
Details: 3T3-L1
Outline: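 3T3-L1 fibroblasts differentiated into adipocytes, then serum-starved 16 h with TNFα 20 ng/mL. Treated with compound 10 µM or 0.1% DMSO for 15 min, then stimulated with 17 nM insulin at 37 °C for 2 h. Cells lysed on ice at pH 7.5 and Thr308 phospho-Akt measured by western blot. Results given as fold change versus TNFα+insulin control. Mean ± SE.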

O=C(Cc1c(F)cccc1F)Nc1cc(OCc2ccc(Cl)cc2)ccn1
inhibition: Active
